Data taken from ChEMBL document CHEMBL1143597, “Thrombospondin-1 mimetic peptide inhibitors of angiogenesis and tumor growth: design, synthesis, and optimization of pharmacokinetics and biological activities” (J Med Chem, 2005).
Where a SMILES comes first, the peptide text is derived from it. [ ]: non-standard residue; d: D form. d(aIle) = CC[C@H](C)[C@@H](N)C(=O)O; Nva = CCC[C@H](N)C(=O)O; Sar = CNCC(=O)O

Columns and labels:
[1] = In vitro inhibitory concentration against HMVE cell migration was determined; format: functional, cell-based; settings: Homo sapiens
How it was run: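 Primary HMVEC grown to 80-90% confluency, starved 18 h in EBM with 5% FCS, labelled with calcein AM 30 min at room temperature. Cells with or without compound (in D5W) are placed above a filter with VEGF (10 ng) below, then held 4 h at 37 °C, 5% CO2. Unmigrated cells are wiped off and fluorescence is read (485/530). % inhibition is taken versus the VEGF positive control.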

[2] = In vitro inhibitory concentration against HMVEC endothelial tube formation was determined; format: functional, Homo sapiens
[3] = In vitro inhibitory concentration against HMVEC endothelial tube formation was determined; […]; format: functional, Homo sapiens
[4] = In vitro inhibitory concentration against HMVEC endothelial tube formation was determined; 50 - 25 nM; format: functional, Homo sapiens
[5] = In vitro inhibitory concentration against HMVEC endothelial tube formation was determined; 0.25 - 0.10 nM; format: functional, Homo sapiens
[6] = Inhibitory concentration against TSP-1 binding towards HMVEC cell line migration; format: functional, cell-based; settings: Homo sapiens
[7] = In vitro inhibitory concentration against HMVEC endothelial tube formation was determined; 200 - 100 nM; format: functional, Homo sapiens

Compound | IC50 [1] [nM] | other results
CCNC(=O)[C@H](CCCN=C(N)N)NC(=O)[C@@H](NC(=O)[C@H](CCCN=C(N)N)NC(=O)[C@@H](NC(=O)[C@H](NC(=O)[C@@H](NC(=O)CNC(C)=O)C(C)C)[C@H](C)CC)[C@@H](C)O)[C@@H](C)CC | > 100 | –
CCC[C@H](NC(=O)[C@@H](NC(=O)[C@H](CCCN=C(N)N)NC(=O)[C@@H](NC(=O)[C@H](NC(=O)[C@@H](NC(=O)CNC(C)=O)C(C)C)[C@H](C)CC)[C@@H](C)O)[C@@H](C)CC)C(=O)NCC | 1.45 | –
CCC[C@H](NC(=O)[C@@H](NC(=O)[C@H](NC(=O)[C@@H](NC(=O)CNC(C)=O)C(C)C)[C@H](C)CC)[C@@H](C)O)C(=O)N[C@H](C(=O)N[C@@H](CCCN=C(N)N)C(=O)NCC)[C@@H](C)CC | 4.22 | –
CCC[C@H](NC(=O)[C@@H](NC(=O)[C@H](NC(=O)[C@@H](NC(=O)CNC(C)=O)C(C)C)[C@H](C)CC)[C@@H](C)O)C(=O)N[C@H](C(=O)N[C@@H](CCCN=C(N)N)C(=O)N1CCC[C@H]1C(=O)NCC)[C@@H](C)CC | 0.07 | –
CCC[C@H](NC(=O)[C@@H](NC(=O)[C@H](NC(=O)[C@@H](NC(=O)CNC(=O)CN(C)C(C)=O)C(C)C)[C@H](C)CC)[C@@H](C)O)C(=O)N[C@H](C(=O)N[C@@H](CCCN=C(N)N)C(=O)N1CCC[C@H]1C(=O)NC(C)C)[C@@H](C)CC | 29 | IC50 [2]: > 1000 nM
CCC[C@H](NC(=O)[C@@H](NC(=O)[C@H](NC(=O)[C@@H](NC(=O)CNC(=O)CN(C)C(=O)CCC(=O)O)C(C)C)[C@H](C)CC)[C@@H](C)O)C(=O)N[C@H](C(=O)N[C@@H](CCCN=C(N)N)C(=O)N1CCC[C@H]1C(=O)NCC)[C@@H](C)CC | 0.26 | IC50 [3]: 10 nM
CCC[C@@H](C(=O)N[C@H](C(=O)N[C@@H](CCCN=C(N)N)C(=O)N1CCC[C@H]1C(=O)NCC)[C@@H](C)CC)N(C)C(=O)[C@@H](NC(=O)[C@H](NC(=O)[C@@H](NC(=O)CNC(=O)CN(C)C(C)=O)C(C)C)[C@H](C)CC)[C@@H](C)O | 0.54 | IC50 [4]: 50 nM
CCC[C@@H](C(=O)N[C@H](C(=O)N[C@@H](CCCN=C(N)N)C(=O)N1CCC[C@H]1C(=O)NCC)[C@@H](C)CC)N(C)C(=O)[C@@H](NC(=O)[C@H](NC(=O)[C@@H](NC(=O)CNC(=O)CN(C)C(=O)CCC(=O)O)C(C)C)[C@H](C)CC)[C@@H](C)O | 0.45 | IC50 [3]: 10 nM
CCC[C@@H](C(=O)N[C@H](C(=O)N[C@@H](CCCN=C(N)N)C(=O)N1CCC[C@H]1C(=O)NC(C)C)[C@@H](C)CC)N(C)C(=O)[C@@H](NC(=O)[C@H](NC(=O)[C@@H](NC(=O)CNC(=O)CN(C)C(=O)CCC(=O)O)C(C)C)[C@H](C)CC)[C@@H](C)O | 0.06 | IC50 [5]: 0.25 nM
CCC[C@H](NC(=O)[C@@H](NC(=O)[C@H](NC(=O)[C@@H](NC(=O)CNC(=O)CN(C)C(C)=O)C(C)C)[C@H](C)CC)[C@@H](C)O)C(=O)N[C@H](C(=O)N[C@@H](CCCN=C(N)N)C(=O)N1CCC[C@H]1C(=O)NCC)[C@@H](C)CC [ABT 510] (Ac-[Sar]GV[dI]T[Nva]IRP-NHEt) | – | IC50 [6]: 0.03 nM; IC50 [7]: 200 nM
CCC[C@H](NC(=O)[C@@H](NC(=O)[C@H](NC(=O)[C@@H](NC(=O)CNC(=O)CN(C)C(C)=O)C(C)C)[C@@H](C)CC)[C@@H](C)O)C(=O)N[C@H](C(=O)N[C@@H](CCCNC(=N)N)C(=O)N1CCC[C@H]1C(=O)NCC)[C@@H](C)CC [ABT-510] (Ac-[Sar]GV[d(aIle)]T[Nva]IRP-NHEt) | – | IC50 [3]: 10 nM; IC50 [6]: 0.89 nM
